# Bioassay records from PubChem.
# The full list was thinned out, with hits kept by preference.
# HCT116 PTEN-null = PTEN-deleted cell growth suppression. HCT116 PTEN-null viability, CellTiter-Glo, 60 h; stronger effect = lower value. viability, % at 10 µM. 140,000 tested, 1.2% active;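 active = viability at or below a set limit, 4 SD under the median of all tested compounds, cut at about 3.7% in these data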;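 also: PTEN knockout HCT116 line with beta catenin targeted HCT116 as companion control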
# HUVEC prolif 384 = blocks proliferation of human endothelial cells; HUVEC proliferation, CellTiter-Glo luminescence, 72 h; stronger effect = lower value; viability, % at 10 µM (by protocol); 86,000 tested, 1.1% active; AID 648;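 active = viability at or below 30%; inactive = viability above 30%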;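 also: 100% = median luminescence of DMSO-only cell control wells on each plate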
# H69AR growth 86K = blocks growth of human H69AR lung tumor cells; H69AR lung tumor viability, ATP luminescence, 72 h; stronger effect = lower value; 85,000 tested, 6% active; AID 598; viability, % at 10 µM;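 active = viability at or below 40%; inactive = viability above 40%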;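 also: multidrug resistant small cell line overexpressing MRP-1 efflux transporter; 100% = mean luminescence of untreated control wells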
# bCat KO growth = beta-catenin-lacking colon tumor cell growth suppression | HCT116 beta-catenin knockout viability, CellTiter-Glo, 60 h; stronger effect = lower value | 140,000 tested, 1.5% active | viability, % at 10 µM;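 active = viability at or under a set limit, the compound median less 4 SD, cut at about 6% in these data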;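 also: 0% = Hyamine 1622 control at 20 µM and 100% = untreated cell control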
# Lung fibro prol = blocks proliferation of human lung fibroblasts; LL 47 human lung fibroblast viability, ATP luminescence; stronger effect = lower value; viability, % at 10 µM; 85,000 tested, 1.1% active;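 active = viability at or below 50% in the single dose screen; inactive = viability above 50%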;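 also: compound exposure lasted 72 h before the ATP readout; 100% = median luminescence of untreated cell-only wells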
#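 Signal: luminescent ATP detection, CellTiter-Glo; assay system: LL 47 human lung fibroblasts; input: 1,150 cells/well; incubation: overnight cell rest, 72 h compound treatment at 37 °C; measure: % viability versus median cells-only luminescence; medium: IMEM growth medium with 15% fetal bovine serum; dosing: compound addition at 0.1% DMSO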
# * marks the source's active call; other numbers are inactive results; x = no result shown.
SMILES,HCT116 PTEN-null,HUVEC prolif 384,H69AR growth 86K,bCat KO growth,Lung fibro prol
COc1ccc(N=c2ssnc2Cl)cc1,99.8,91.9,1.3*,93.9,63.4
COc1ccc(-c2cc(=O)[nH]c(NCc3ccccc3)n2)cc1,39.3,82.8,85.0,39.6,90.7
CC(/C=C/c1ccc2c(c1)OCO2)=N\NC(=O)c1cccc([N+](=O)[O-])c1,83.2,30.7,7.3*,88.3,28.3*
Cc1ccc(NC(=O)N(CCCN2CCOCC2)Cc2cc3cc4c(cc3[nH]c2=O)OCO4)cc1,83.3,x,x,73.3,x
COc1ccc(/C=C/C(=O)c2ccc(O)cc2)cc1CN1CCOCC1,12.0,x,x,14.2,x
Cc1ccc(C)c(S(=O)(=O)NCc2ccc(C(=O)N3CCCCCC3)cc2)c1,89.8,x,x,94.7,x
COc1ccccc1-n1c(SCc2cc(=O)oc3cc(O)ccc23)nc2ccccc2c1=O,85.1,x,x,84.9,x
CCc1nc2ccccc2c(C(=O)OCC(=O)Nc2ccc(S(=O)(=O)N3CCOCC3)cc2)c1C,51.1,76.8,27.9*,47.1,89.7
CCOC(=O)c1sc(SCC(=O)Nc2ccc(N(C)C)cc2)nc1N,91.9,81.0,57.9,94.9,36.5*
c1ccc2sc(Sc3ncnc4sccc34)nc2c1,4.1,x,x,4.2*,x
Cc1ccc(NC(=O)CCCN2C(=O)/C(=C/C=C/c3ccccc3)SC2=S)cc1,2.4*,x,x,6.5,x
COc1ccc(N=C2C(=O)Nc3c(C)cccc32)cc1,92.2,82.3,74.5,81.3,98.6
O=C(COC(=O)c1cc([N+](=O)[O-])ccc1NCc1ccccc1)NC1CCCc2ccccc21 (configuration not stated),69.5,72.2,37.5*,71.5,55.6
Cc1cc(C(=O)N/N=C/c2cc([N+](=O)[O-])ccc2O)c2ccccc2n1,3.0*,x,x,8.6,x
CCOc1ccc(-c2nnc(SCC(=O)Nc3ccc4c(c3)c3ccccc3n4CC)n2N)cc1,5.0,x,x,3.9*,x
CCOC(=O)c1cc(CC)sc1NC(=O)c1ccc([N+](=O)[O-])c(N2CCOCC2)c1,22.0,x,x,34.5,x
COc1ccc(C(=O)COC(=O)CNS(=O)(=O)c2ccc(C)cc2)cc1,105.9,x,x,100.0,x
Cc1ccc(C(=O)Nc2sc3c(c2C(=O)NCc2ccco2)CCCC3)cc1,106.1,44.4,11.2*,97.3,96.3
O=C(CN1CCCc2ccccc21)N/N=C/c1c(O)ccc2ccccc12,8.7,x,x,8.4,x
CC(NC(=O)/C(C#N)=C/c1ccc(Cl)c([N+](=O)[O-])c1)c1ccccc1 (configuration not stated),1.2*,x,x,1.6*,x
C/C=C/COC(=O)c1[nH]c2c(c1C)C(=O)CC(c1ccc(N(C)C)cc1)C2 (configuration not stated),58.8,79.4,29.2*,57.1,110.2
O=C(Nc1ccc(Cl)c(Cl)c1)C1CC(=O)N(c2ccc(Br)cc2)C1 (configuration not stated),44.4,53.6,9.0*,37.6,102.5
COc1ccccc1-c1nnc(Sc2nc([N+](=O)[O-])nn2C)o1,2.4*,59.5,2.8*,2.1*,63.8
COc1ccc(S(=O)(=O)N2N=C(C)Oc3ccccc3C2=O)cc1,17.6,58.4,16.0*,18.4,46.5*
CCOc1ccc(/C=C/[N+](=O)[O-])c2ccccc12,1.8*,x,x,2.0*,x
SMILES,HCT116 PTEN-null,HUVEC prolif 384,H69AR growth 86K,bCat KO growth,Lung fibro prol
S=C(NCc1ccc(Cl)cc1Cl)NC1CCCCC1,80.9,x,x,80.6,x
Cn1c(NC(=S)Nc2ccccc2)nc2ccccc21,59.6,x,x,71.8,x
CCOc1cc(/C=N/NC(=O)c2cccs2)ccc1OC(=O)N1CCOCC1,90.2,x,x,93.7,x
Cn1c(NC(=O)c2ccccc2)cc(=O)n(C)c1=O,95.1,94.6,94.0,85.6,97.0
Cc1ccc2occ(C(c3nnnn3C3CCCC3)N3CCN(C(=O)c4ccco4)CC3)c(=O)c2c1 (configuration not stated),76.7,93.0,59.9,83.2,100.2
CCn1c2ccccc2c2nc3cc(S(=O)(=O)N4CCOCC4)ccc3nc21,83.7,90.2,6.1*,68.9,84.3
CCOC(=O)C1=C(O)/C(=C/c2ccc(CNC(=O)C(=O)Nc3ccc(C)cc3)o2)N=C1C,10.9,2.3*,36.2*,7.2,7.4*
Cc1nn(-c2ccc(Cl)cc2)c2[nH]c(=O)c(CNCc3ccc4c(c3)OCO4)cc12,62.0,81.7,32.5*,62.6,88.4
CC(/C=C/c1ccco1)=N/NC(=O)OC(C)(C)C,76.1,x,x,71.3,x
O=C(N/N=C/c1ccc([N+](=O)[O-])s1)C(O)c1ccccc1 (configuration not stated),1.0*,x,x,0.8*,x
CCCc1cc(=O)[nH]c(Nc2ccc(N3CCCCC3)cc2)n1,84.3,112.5,87.5,79.2,97.2
CC(C)c1ccc(-c2nc(N3CCCC3)nc3n[nH]c(N)c23)cc1,82.0,57.1,11.2*,91.9,75.2
CCN1CCc2c(C#N)c(NCc3ccccc3)nc(N(CC)CC)c2C1,67.6,55.3,57.6,66.6,82.1
C=CCn1c(=O)c2c3c(sc2n2c(Nc4ccc(OC)cc4)nnc12)CCCC3,61.8,77.8,90.3,73.9,95.4
Cc1ccccc1C(=O)N/N=C/c1ccc([N+](=O)[O-])s1,2.6*,7.2*,21.2*,3.6*,63.8
CCOC(=O)C1CCCN(C(=O)c2cc3c(-c4cccc(OC)c4)nn(C)c3s2)C1 (configuration not stated),35.1,72.7,21.7*,33.2,94.8
CCc1cccc2c(C(=O)COC(=O)c3nn(C)c(=O)c4ccccc34)c[nH]c12,91.2,94.0,80.7,101.3,104.2
Cc1ccc(-c2cc(C(=O)Nc3cc(C)on3)c3ccccc3n2)cc1,99.4,x,x,88.1,x
Cc1ccc(S(=O)(=O)Nc2cc(C(=O)NCCN3CCCC3)ccc2N2CCCCC2)cc1,61.5,27.5*,77.9,64.6,89.5
CN(c1ccccc1)c1nc(N2CCCC2)nc(-n2ccnc2)n1,85.5,90.2,39.5*,74.0,73.2
Cc1ccc(N=C/C(C(=O)C(F)(F)F)=C(\O)c2ccco2)cc1Cl,87.7,x,x,78.0,x
COC(=O)c1cc(C#N)c(Oc2ccc(F)cc2)nc1C,91.5,x,x,98.3,x
O=C(Nc1cnn(Cc2ccc(Cl)cc2Cl)c1)c1noc2c1CCCC2,86.0,87.0,84.3,93.9,105.5
CCCCN=c1sc(C(=O)OC)cc(=O)n1CCCC,72.2,x,x,82.7,x
COc1ccc(N(C(=O)CCl)C(C(=O)NCCc2ccccc2)c2cccs2)cc1Cl (configuration not stated),0.9*,x,x,1.8*,x
Oc1ccc(/C=N/Nc2cc(N3CCOCC3)nc(N3CCOCC3)n2)cc1O,4.0,x,x,3.0*,x
CCN(/N=C/c1cccs1)c1cc(=O)n(C)c(=O)[nH]1,92.0,35.0,96.2,84.9,102.6
Cc1c(CN(C)C)c2c(n1C)C(=O)c1ccc(Br)cc1-2,67.9,78.3,65.8,68.0,76.8
CCOC(=O)N1CCN(C(=O)c2ccc3c(=O)n(Cc4ccccc4OC)c(=S)[nH]c3c2)CC1,84.8,88.6,33.9*,92.7,89.3
O=C(CSCc1ccccc1)Nc1ccc(F)c(F)c1,90.9,x,x,93.1,x
